Measured values from different studies.
Lines come from different studies, so protocols differ.
Cell line: PC-3
Observed: cell growth or viability

| SMILES | assay | setting | IC50 |
| --- | --- | --- | --- |
| Nc1cc2cccnc2c2ncccc12 | MTT | 48 h, dark | 6.2 µM |
| COc1cc(C(=O)c2nc(-c3cccc4[nH]nnc34)c[nH]2)cc(OC)c1OC | MTS | 72 h | 0.0203 µM |
| CS(=O)(=O)NCCCCN=C=S | MTT | 24 h | 25.4 µM |
| COc1ccc(C=NNC(=O)c2cc(-c3ccccc3)n(-c3ccc(S(N)(=O)=O)cc3)n2)cc1OC | fluorescence | 48 h | 27.1 µM |
| CC1=CC(=O)C(C(C)C)=CC1=O | SRB | 48 h | 12.8 µM |
| O=P1(c2ccccc2)CCCCC1 | MTT | 72 h | > 100 µM |
| COc1cc(C(=O)c2nc(-c3cccc4[nH]ccc34)c[nH]2)cc2c1OCO2 | MTS | 72 h | 0.005 µM |
| NS(=O)(=O)c1ccc(-n2nc(C(=O)NN3C(=O)c4ccccc4C3=O)cc2-c2ccccc2)cc1 | fluorescence | 48 h | 54.4 µM |
| CC(=O)O[C@H]1C(=O)[C@@]2(C)[C@H]([C@H](OC(=O)c3ccccc3)[C@]3(O)C[C@H](OC(=O)[C@H](O)[C@@H](NC(=O)c4ccccc4)c4ccccc4)C(C)=C1C3(C)C)[C@]1(OC(C)=O)CO[C@@H]1C[C@@H]2O | MTS | 72 h | 0.0004 µM |
| NS(=O)(=O)c1ccc(-n2nc(C(=O)NN=Cc3cccnc3)cc2-c2ccccc2)cc1 | fluorescence | 48 h | 38.6 µM |
| CC1(P2(=O)CCCCC2)C=CCC=C1 | MTT | 72 h | > 100 µM |
| CC(=NNC(=O)c1cc(-c2ccccc2)n(-c2ccc(S(N)(=O)=O)cc2)n1)c1ccc(Br)cc1 | fluorescence | 48 h | 48 µM |
| COc1cc(C(=O)c2nc(-c3cccc4[nH]cnc34)c[nH]2)cc(OC)c1OC | MTS | 72 h | 0.0158 µM |
| O=c1[nH]cc(F)c(=O)[nH]1 | MTT | 72 h | > 360 µM |
| CC(C)c1ccc(/C=C2\N=C(SCC(=O)O)N(c3ccccc3)C2=O)cc1 | MTT | – | 50 µg/mL |
| COc1cc(C(=O)c2nc(-c3ccncc3)c[nH]2)cc(OC)c1OC | MTS | 72 h | > 1 µM |
| NS(=O)(=O)c1ccc(-n2nc(C(=O)NN=Cc3ccc(O)cc3)cc2-c2ccccc2)cc1 | fluorescence | 48 h | 17.2 µM |
| COc1cc(C(=O)c2nc(-c3ccsc3)c[nH]2)cc(OC)c1OC | MTS | 72 h | 0.0873 µM |
| NS(=O)(=O)c1ccc(-n2nc(-c3nnc(CCl)o3)cc2-c2ccccc2)cc1 | fluorescence | 48 h | 36.2 µM |
